We go through 1 compound from ChEMBL document CHEMBL4765329, “Exploration of carbamide derived pyrimidine-thioindole conjugates as potential VEGFR-2 inhibitors with anti-angiogenesis effect” (Eur J Med Chem, 2020).

Active and inactive are the calls of the source. The rule behind the calls is not given here.

Assay [1] deals with HUVEC. Description: Antiangiogenic activity against human HUVEC cells assessed as inhibition of tube formation measured after 16 hrs by matrigel based tube formation assay. The class given is functional, cell-based. The conditions noted are these: dose 2.5-5 µM. In outline:
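HUVECs were plated on Matrigel with 2.5 and 5 μM test agent, alongside a reference VEGFR-2 inhibitor. Tube networks were imaged, and quantification covered cell-covered area, tube length, branching points and total loops.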

In assay [2] the test system is MDA-MB-231. In words: Induction of apoptosis in human MDA-MB-231 cells assessed as induction of morphological changes by measuring chromatin condensation measured after 48 hrs by Hoechst stain based flourescence assay in relative to control. The class given is functional, cell-based. The conditions noted are these: dose 2.5-5 µM. In a few lines: (§1)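 MDA-MB-231 cells were treated at 2.5 and 5 µM and stained with Hoechst. Nuclei were examined by fluorescence for chromatin condensation, nuclear shrinkage, and pyknotic or fragmented nuclei against untreated control.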

Assay [3] relates to MDA-MB-231. Description: Induction of apoptosis in human MDA-MB-231 cells assessed as late apoptotic cells at 2.5 uM measured after 48 hrs by Annexin V-FITC/Propidium iodide stain based flow cytometry assay (reference value: 1.2%). It is filed as functional.
The test system of assay [4] is MDA-MB-231. Description: Induction of apoptosis in human MDA-MB-231 cells assessed as necrotic cells at 5 uM measured after 48 hrs by Annexin V-FITC/Propidium iodide stain based flow cytometry assay (reference value: 0.3%). The class given is functional. On the technique in general: A flow cytometer gives signals particle by particle.
For assay [5], the system named is MDA-MB-231. Description: Induction of apoptosis in human MDA-MB-231 cells assessed as induction of morphological changes by measuring nuclear shrinkage and fragmentation in nucleus measured after 48 hrs by Hoechst stain based flourescence assay in relative to control. The class given is functional, cell-based. The conditions noted are these: dose 2.5-5 µM. In outline: as §1

Assay [6] relates to MDA-MB-231. In words: Induction of apoptosis in human MDA-MB-231 cells assessed as necrotic cells at 2.5 uM measured after 48 hrs by Annexin V-FITC/Propidium iodide stain based flow cytometry assay (reference value: 0.3%). It is filed as functional.
Assay [7] concerns MDA-MB-231. In words: Antimigratory activity against human MDA-MB-231 cells assessed as inhibition of cell migration at 2.5 uM measured after 24 hrs by phase contrast microscope based wound healing assay. It is filed as functional. In outline: (§2)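 Confluent MDA-MB-231 monolayers (DMEM, 10% FBS) were scratched with a sterile pipette tip and then treated. Wound closure was imaged by phase contrast microscopy after 24 h and compared with untreated control.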

For a further assay, the system named is PC-3. Description: cells. The conditions noted are these: Homo sapiens, PC-3, 72 h.
Assay [8] deals with MDA-MB-231. Description: Induction of apoptosis in human MDA-MB-231 cells assessed as viable cells at 5 uM measured after 48 hrs by Annexin V-FITC/Propidium iodide stain based flow cytometry assay (reference value: 95.3%). The conditions noted are these: read-out: Activity. The class given is functional.
Assay [9] concerns MDA-MB-231. Description: Induction of apoptosis in human MDA-MB-231 cells assessed as late apoptotic cells at 5 uM measured after 48 hrs by Annexin V-FITC/Propidium iodide stain based flow cytometry assay (reference value: 1.2%). The class given is functional.
Assay [10] deals with MDA-MB-231. Description: Antimigratory activity against human MDA-MB-231 cells assessed as inhibition of cell migration at 5 uM measured after 24 hrs by phase contrast microscope based wound healing assay. The class given is functional. In a few lines: as §2
Assay [11] has as its system MDA-MB-231. In words: Induction of mitochondrial membrane potential loss in human MDA-MB-231 cells assessed as increase in depolarised cells measured after 48 hrs by JC-1 stain based flow cytometry assay relative to control. It is filed as functional, cell-based. The conditions noted are these: dose 2.5-5 µM. In outline:
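MDA-MB-231 cells were treated at 2.5 and 5 µM and stained with JC-1. Depolarised mitochondria were scored by green monomer signal and healthy mitochondria by red J-aggregates, against control.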

Assay [12] relates to MDA-MB-231. In words: Induction of apoptosis in human MDA-MB-231 cells assessed as viable cells at 2.5 uM measured after 48 hrs by Annexin V-FITC/Propidium iodide stain based flow cytometry assay (reference value: 95.3%). It is filed as functional. The conditions noted are these: read-out: Activity.
The subject of assay [13] is MDA-MB-231. Description: Induction of mitochondrial membrane potential loss in human MDA-MB-231 cells assessed as generation of ROS at 2.5 uM measured after 48 hrs by carboxy […] stain based flow cytometry assay relative to control. It is filed as functional, cell-based. In outline: (§3)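 MDA-MB-231 cells were treated at several doses and stained with carboxy-H2DCFDA. ROS were read as green DCF fluorescence relative to untreated control.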

For assay [14], the system named is MDA-MB-231. In words: Induction of apoptosis in human MDA-MB-231 cells assessed as early apoptotic cells at 2.5 uM measured after 48 hrs by Annexin V-FITC/Propidium iodide stain based flow cytometry assay (reference value: 3.2%). It is filed as functional.
The test system of assay [15] is MDA-MB-231. In words: Induction of apoptosis in human MDA-MB-231 cells assessed as early apoptotic cells at 5 uM measured after 48 hrs by Annexin V-FITC/Propidium iodide stain based flow cytometry assay (reference value: 3.2%). It is filed as functional.
Assay [16] has as its system MDA-MB-231. Description: Induction of mitochondrial membrane potential loss in human MDA-MB-231 cells assessed as generation of ROS at 5 uM measured after 48 hrs by carboxy […] stain based flow cytometry assay relative to control. The class given is functional, cell-based. In a few lines:
as §3

The subject of a further assay is A549. Description: cells. The conditions noted are these: Homo sapiens, A549, 72 h.
In a further assay the test system is HepG2. In words: cells. The conditions noted are these: Homo sapiens, HepG2, 72 h.
For assay [17], the system named is HUVEC. In words: Antimigratory activity against human HUVEC cells assessed as inhibition of cell invasion measured by inverted fluorescence microscope based transwell assay. It is filed as functional. The conditions noted are these: dose 2.5-5 µM. In outline: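 A Boyden chamber (transwell) invasion assay used HUVECs passing through Matrigel and a membrane barrier. Treatment was 2.5 and 5 µM, with a reference VEGFR-2 inhibitor as standard. Invaded cells on the bottom side were compared with untreated control.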

In the case of `O=C(Nc1ccc(Cl)cc1)Nc1nc(Sc2c[nH]c3ccccc23)cc(N2CCCC2)n1`, the inhibition entry with HUVEC [1] and in the assay on HUVEC [17] was “Dose-dependent effect” in each case. Moreover, the Activity entry in the assay with MDA-MB-231 [2] is “Dose-dependent effect”; in the assay with MDA-MB-231 [3], 3.8%; in the assay with MDA-MB-231 [4], 0.9%; with MDA-MB-231 [5], “Dose-dependent effect”; with MDA-MB-231 [6], 0.5%; with MDA-MB-231 [9] it was 11.2%. Moreover, the Activity in the assay on MDA-MB-231 [14] amounted to 19.4%; in the assay with MDA-MB-231 [15] it was 36.6%. Further, the inhibition result in the assay on MDA-MB-231 [7] and in the assay with MDA-MB-231 [10] was “Active” throughout. The IC50 came to 10.4 µM in the assay with PC-3, 6.41 µM in the assay with A549 and 7.87 µM with HepG2. For the same compound, the viability at 5 µM in the assay on MDA-MB-231 [8] came out at 51.4%. Also, the result with MDA-MB-231 [11], in the assay with MDA-MB-231 [13] and in the assay on MDA-MB-231 [16] was Active. Also, the viability at 2.5 µM in the assay on MDA-MB-231 [12] stood at 76.2%.

As a reminder, the IC50 is the point on the concentration scale where inhibition reaches its midpoint. High values mean weaker potency in that assay, low ones greater potency in that assay.
